Six compounds from PMC4382465 (The Journal of antibiotics, 2014) can be followed below.

Values after ≈ are worked out from the molar mass of the structure shown. Where two headings read alike, the source gives them in different places.

One data set concerns M. tuberculosis H37Rv. The data set is described as follows: MIC, microplate alamar blue assay. Format: cell-based. To be noted: Mycobacterium tuberculosis.
In data set [1] the test system is non-replicating M. tuberculosis H37Rv (pFCA-luxAB). The data set is described as follows: microbe, parasite or virus in culture. To be noted: Mycobacterium tuberculosis, read-out: MIC μg/mL (LORA). It counts as cell-based.
Data set [2] has as its system HepG2 human hepatoblastoma cells. The data set is described as follows: Cytotoxicity assay. It counts as cell-based. To be noted: HepG2, read-out: IC50 μg/mL HepG2 cells.
The test system of another data set is M. tuberculosis. It counts as cell-based, Mycobacterium tuberculosis. Particulars: for time to kill 50% of Mtb: 2× MIC: rifampicin 0.4, INH 1.0 (so in the source); for time to kill 50% of Mtb / time to kill Mtb completely (100%): UT-01320 3.0 μg/mL; for time to kill Mtb completely (100%): 2× MIC: capuramycin 24.0 μg/mL.
For the next data set, the target named is E. coli RNA polymerase (Escherichia coli, UniProt P0A8T7+P0A8V2). The data set is described as follows: RNA polymerase assay. It counts as biochemical.
Another data set deals with T1, MurX (Mycobacterium tuberculosis, UniProt P9WMW7).
T1 sequence (P9WMW7 1-359): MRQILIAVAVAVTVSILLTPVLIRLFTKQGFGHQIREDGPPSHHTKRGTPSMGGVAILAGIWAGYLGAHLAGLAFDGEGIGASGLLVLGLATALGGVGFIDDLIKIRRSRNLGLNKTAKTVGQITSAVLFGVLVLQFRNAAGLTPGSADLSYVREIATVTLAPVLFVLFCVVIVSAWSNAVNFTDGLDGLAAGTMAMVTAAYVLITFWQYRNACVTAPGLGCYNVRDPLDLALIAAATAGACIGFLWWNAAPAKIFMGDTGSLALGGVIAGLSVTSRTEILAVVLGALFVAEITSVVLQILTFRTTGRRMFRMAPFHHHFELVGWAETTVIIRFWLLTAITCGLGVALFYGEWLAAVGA
The data set is described as follows: MurX enzyme inhibitory assay. It counts as biochemical, M. tuberculosis.

In another data set the test system is Mtb. The data set is described as follows: Micro dilution broth checkerboard. It counts as cell-based, Mycobacterium tuberculosis.
A short description of the next data set: Cytotoxicity assay. It counts as cell-based. Particulars: monkey, Vero monkey kidney cells (ATCC CCL-81). The gist of the method:
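Vero kidney cells grown in 96-well plates in ATCC-formulated Eagle's Minimum Essential Medium and exposed to test compound. Each plate includes reference drugs of known toxicity as controls. Cytopathic effect is read by MTT assay after incubation, and IC50 is reported.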

A further data set deals with M. smegmatis ATCC607. The data set is described as follows: MIC, broth dilution. It counts as cell-based, Mycobacterium smegmatis. To be noted: M. smegmatis ATCC607, broth dilution method. For orientation: Broth dilution looks for growth in wells or tubes with falling amounts of substance.
For another data set, the system named is E. faecium ATCC 349. The data set is described as follows: MIC, broth dilution. Format: cell-based. Particulars: Enterococcus faecium, ATCC349.
A further data set has as its system E. coli ATCC 25019. The data set is described as follows: MIC, broth dilution. It counts as cell-based. To be noted: Escherichia coli, ATCC25019.
The test system of another data set is P. aeruginosa ATCC 27853. The data set is described as follows: MIC, broth dilution. Particulars: Pseudomonas aeruginosa, ATCC27853. It counts as cell-based.
A further data set has as its target S. aureus RNA polymerase (Staphylococcus aureus, UniProt P47768+Q2G0N5). The data set is described as follows: RNA polymerase assay. It counts as biochemical.
In data set [3] the target is M. smegmatis RNA polymerase (Mycolicibacterium smegmatis, UniProt A0QS66+P60281). The data set is described as follows: RNA polymerase assay. Format: biochemical.
The target of data set [4] is bacterial RNA polymerases. The data set is described as follows: RNA polymerase assays, enzyme not given. Format: biochemical. To be noted: read-out: IC50, bacterial RNA polymerases; abstract.
For data set [5], the system named is electron transport systems. The data set is described as follows: Inhibition of electron transport systems. It counts as cell-based.
The test system of the next data set is menaquinone biosynthesis. Format: biochemical.
Data set [6] has as its target T2, Mtb serine/threonine kinase PKnA (Mycobacterium tuberculosis, UniProt P9WI83).
T2 sequence (P9WI83 1-431): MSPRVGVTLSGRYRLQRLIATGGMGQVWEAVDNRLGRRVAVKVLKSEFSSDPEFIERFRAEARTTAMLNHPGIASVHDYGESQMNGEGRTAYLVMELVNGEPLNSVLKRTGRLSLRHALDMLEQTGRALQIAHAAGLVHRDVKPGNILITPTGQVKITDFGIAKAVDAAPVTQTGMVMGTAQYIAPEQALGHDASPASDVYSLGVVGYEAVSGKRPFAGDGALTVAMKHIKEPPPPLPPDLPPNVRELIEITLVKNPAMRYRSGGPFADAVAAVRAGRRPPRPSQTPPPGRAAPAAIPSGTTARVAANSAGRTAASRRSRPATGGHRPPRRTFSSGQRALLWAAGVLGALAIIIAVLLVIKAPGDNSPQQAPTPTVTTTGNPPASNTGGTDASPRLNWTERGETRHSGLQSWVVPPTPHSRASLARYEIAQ
The data set is described as follows: Ser/Thr protein kinase assay. It counts as biochemical, M. tuberculosis.

Data set [7] concerns the target Mtb serine/threonine kinase PknB (Mycobacterium tuberculosis, UniProt P9WI81). The data set is described as follows: Ser/Thr protein kinase assay. It counts as biochemical, M. tuberculosis.
The next data set deals with DNA gyrase (Escherichia coli, UniProt P0AES4+P0AES6). The data set is described as follows: DNA topoisomerase II - DNA supercoiling assay. It counts as biochemical.
Chain of DNA gyrase (P0AES4 whole entry, one chain of several): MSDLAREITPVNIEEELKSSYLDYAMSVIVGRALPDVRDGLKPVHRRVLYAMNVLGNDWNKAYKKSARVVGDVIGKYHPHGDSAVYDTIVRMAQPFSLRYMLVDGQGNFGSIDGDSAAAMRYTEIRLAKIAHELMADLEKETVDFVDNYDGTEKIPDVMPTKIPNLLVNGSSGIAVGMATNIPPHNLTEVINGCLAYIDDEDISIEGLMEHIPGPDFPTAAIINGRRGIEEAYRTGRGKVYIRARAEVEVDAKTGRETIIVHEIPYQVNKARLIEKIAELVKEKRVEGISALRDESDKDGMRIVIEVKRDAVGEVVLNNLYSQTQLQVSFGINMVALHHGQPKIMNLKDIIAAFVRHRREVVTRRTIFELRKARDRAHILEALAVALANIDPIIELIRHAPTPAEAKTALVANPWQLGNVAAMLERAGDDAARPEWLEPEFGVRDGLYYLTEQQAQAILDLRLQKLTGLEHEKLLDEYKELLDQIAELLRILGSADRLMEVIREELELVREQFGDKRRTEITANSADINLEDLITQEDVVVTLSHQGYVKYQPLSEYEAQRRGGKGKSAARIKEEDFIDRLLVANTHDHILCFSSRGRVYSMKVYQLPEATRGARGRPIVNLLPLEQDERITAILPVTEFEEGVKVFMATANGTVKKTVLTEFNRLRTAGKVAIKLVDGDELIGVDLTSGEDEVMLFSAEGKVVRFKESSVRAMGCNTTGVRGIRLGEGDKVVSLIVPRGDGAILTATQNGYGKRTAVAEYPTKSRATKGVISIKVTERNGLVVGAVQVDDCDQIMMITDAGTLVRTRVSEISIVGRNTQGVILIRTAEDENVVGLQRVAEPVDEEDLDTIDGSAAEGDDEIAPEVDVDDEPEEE

Chain of E. coli RNA polymerase (P0A8V2 whole entry): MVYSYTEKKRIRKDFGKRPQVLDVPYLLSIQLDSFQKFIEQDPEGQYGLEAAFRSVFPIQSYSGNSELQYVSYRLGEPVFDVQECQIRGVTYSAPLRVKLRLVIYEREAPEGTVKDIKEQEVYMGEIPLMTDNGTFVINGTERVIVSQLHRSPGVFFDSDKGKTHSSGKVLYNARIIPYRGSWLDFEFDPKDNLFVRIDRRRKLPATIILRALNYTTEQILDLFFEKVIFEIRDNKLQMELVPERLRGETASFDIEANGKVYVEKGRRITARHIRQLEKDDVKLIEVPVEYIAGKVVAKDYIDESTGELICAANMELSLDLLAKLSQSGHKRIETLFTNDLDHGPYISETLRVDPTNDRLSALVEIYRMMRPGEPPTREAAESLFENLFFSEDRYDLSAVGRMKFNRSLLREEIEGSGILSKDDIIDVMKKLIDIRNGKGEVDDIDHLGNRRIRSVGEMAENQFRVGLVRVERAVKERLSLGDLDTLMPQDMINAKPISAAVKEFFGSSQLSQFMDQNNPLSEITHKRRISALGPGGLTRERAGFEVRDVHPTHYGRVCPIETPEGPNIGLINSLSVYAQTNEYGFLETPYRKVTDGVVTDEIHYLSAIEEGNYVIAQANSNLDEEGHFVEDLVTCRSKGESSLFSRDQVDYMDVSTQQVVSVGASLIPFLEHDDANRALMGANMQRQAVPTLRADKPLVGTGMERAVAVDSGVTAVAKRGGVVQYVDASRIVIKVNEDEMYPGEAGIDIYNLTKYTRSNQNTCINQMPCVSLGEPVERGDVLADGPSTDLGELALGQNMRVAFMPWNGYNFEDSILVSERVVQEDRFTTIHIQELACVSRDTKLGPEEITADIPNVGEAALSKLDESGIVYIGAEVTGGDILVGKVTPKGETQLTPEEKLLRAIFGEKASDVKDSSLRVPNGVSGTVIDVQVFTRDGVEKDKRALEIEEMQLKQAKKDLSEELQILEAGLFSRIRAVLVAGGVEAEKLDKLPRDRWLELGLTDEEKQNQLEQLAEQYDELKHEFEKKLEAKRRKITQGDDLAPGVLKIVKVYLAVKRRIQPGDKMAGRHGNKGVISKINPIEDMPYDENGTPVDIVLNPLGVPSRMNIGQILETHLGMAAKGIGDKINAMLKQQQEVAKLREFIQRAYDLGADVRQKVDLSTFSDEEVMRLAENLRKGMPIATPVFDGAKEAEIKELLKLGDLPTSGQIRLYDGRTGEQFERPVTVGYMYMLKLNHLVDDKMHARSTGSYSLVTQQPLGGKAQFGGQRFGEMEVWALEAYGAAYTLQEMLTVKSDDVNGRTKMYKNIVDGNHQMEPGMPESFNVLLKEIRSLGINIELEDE
Chain of E. coli RNA polymerase (P0A8T7 whole entry): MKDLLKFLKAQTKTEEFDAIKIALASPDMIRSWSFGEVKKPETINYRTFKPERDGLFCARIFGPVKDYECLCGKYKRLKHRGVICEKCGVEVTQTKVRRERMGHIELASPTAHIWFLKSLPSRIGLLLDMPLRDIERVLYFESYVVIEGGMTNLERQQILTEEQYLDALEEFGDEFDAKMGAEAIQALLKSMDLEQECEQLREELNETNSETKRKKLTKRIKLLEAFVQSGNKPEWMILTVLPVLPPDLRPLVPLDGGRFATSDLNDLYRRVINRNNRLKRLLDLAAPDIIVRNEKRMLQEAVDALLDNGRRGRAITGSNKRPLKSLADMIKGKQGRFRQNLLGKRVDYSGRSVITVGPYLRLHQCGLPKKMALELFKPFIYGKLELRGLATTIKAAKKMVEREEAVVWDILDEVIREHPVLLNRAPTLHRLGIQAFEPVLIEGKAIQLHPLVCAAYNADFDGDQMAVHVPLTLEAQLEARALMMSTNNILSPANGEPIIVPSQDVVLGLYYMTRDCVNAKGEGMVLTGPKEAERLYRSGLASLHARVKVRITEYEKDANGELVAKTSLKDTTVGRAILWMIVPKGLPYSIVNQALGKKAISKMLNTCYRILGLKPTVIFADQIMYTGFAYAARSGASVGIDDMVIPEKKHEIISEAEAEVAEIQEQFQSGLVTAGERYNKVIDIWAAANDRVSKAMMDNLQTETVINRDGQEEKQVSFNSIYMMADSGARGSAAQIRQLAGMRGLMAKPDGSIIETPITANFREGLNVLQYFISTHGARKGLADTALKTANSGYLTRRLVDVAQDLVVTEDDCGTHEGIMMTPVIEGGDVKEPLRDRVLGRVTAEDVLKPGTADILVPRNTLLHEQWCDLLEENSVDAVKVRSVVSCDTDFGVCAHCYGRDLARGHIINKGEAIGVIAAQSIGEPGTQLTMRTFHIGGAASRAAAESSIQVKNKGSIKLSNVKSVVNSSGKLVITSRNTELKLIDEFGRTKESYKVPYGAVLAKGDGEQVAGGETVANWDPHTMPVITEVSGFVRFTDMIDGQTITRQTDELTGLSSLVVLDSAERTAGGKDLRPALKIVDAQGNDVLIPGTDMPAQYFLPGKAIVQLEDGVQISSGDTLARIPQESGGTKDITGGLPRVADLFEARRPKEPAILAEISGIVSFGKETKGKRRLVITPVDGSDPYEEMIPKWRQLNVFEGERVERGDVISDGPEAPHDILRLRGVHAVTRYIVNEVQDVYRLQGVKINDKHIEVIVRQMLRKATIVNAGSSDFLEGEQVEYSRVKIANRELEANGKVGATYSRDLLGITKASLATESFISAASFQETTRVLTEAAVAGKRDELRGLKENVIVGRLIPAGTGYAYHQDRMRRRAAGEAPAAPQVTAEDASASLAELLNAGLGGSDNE
Chain of E. coli RNA polymerase (P0A7Z4 whole entry partner): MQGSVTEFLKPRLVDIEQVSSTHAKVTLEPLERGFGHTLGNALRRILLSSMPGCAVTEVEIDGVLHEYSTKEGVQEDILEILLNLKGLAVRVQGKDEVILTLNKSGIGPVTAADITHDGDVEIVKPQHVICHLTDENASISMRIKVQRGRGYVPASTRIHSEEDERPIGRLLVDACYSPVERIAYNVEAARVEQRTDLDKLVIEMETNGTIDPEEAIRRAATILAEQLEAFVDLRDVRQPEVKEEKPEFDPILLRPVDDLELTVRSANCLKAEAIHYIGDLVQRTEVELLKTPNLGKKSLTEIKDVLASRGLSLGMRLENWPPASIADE
Chain of E. coli RNA polymerase (P0A800 whole entry partner): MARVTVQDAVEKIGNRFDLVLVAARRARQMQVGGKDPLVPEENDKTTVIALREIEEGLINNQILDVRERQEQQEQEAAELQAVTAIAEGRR
Chain of Mtb serine/threonine kinase PknB (P9WI81 whole entry): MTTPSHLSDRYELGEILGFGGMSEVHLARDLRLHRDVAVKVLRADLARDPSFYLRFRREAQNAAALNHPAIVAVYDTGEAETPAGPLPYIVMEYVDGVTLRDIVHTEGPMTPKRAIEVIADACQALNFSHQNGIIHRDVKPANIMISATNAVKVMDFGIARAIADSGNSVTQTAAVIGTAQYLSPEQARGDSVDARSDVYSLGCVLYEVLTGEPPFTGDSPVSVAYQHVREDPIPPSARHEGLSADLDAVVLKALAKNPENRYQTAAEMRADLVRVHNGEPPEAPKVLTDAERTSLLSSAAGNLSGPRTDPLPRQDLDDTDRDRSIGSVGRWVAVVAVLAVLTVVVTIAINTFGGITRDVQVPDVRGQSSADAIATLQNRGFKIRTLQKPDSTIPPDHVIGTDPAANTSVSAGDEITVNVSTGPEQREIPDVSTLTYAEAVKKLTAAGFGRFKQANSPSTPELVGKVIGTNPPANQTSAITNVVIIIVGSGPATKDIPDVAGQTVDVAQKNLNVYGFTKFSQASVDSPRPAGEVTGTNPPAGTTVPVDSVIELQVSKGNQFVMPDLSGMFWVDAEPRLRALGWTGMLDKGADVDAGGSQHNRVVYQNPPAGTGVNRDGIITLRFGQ

As for `NNC(=O)c1ccncc1` [Isoniazid (INH), Isoniazid], the MIC in the data set with M. tuberculosis H37Rv is 0.04 to 0.1 µg/mL (≈ 0.292 to 0.729 µM); with M. tuberculosis H37Rv (read-out: MIC μg/mL (MABA)) it was 0.04 to 0.1 µg/mL (≈ 0.292 to 0.729 µM); in data set [1], greater than 100 µg/mL. Also, in [2], the IC50 is greater than 400 µg/mL.

As to `CO[C@H]1/C=C/O[C@@]2(C)Oc3c(C)c(O)c4c(O)c(c(/C=N/N5CCN(C)CC5)c(O)c4c3C2=O)NC(=O)/C(C)=C\C=C\[C@H](C)[C@H](O)[C@@H](C)[C@@H](O)[C@@H](C)[C@H](OC(C)=O)[C@@H]1C` [Rifampicin (RFP), Rifampicin], the MIC in the data set with M. tuberculosis H37Rv and in the data set on M. tuberculosis H37Rv (read-out: MIC μg/mL (MABA)) was 0.2 µg/mL (≈ 0.243 µM) in each case. For the same compound, the IC50 is greater than 400 µg/mL in [2] and 120 nM against E. coli RNA polymerase. The “time to kill 50% of Mtb” value with M. tuberculosis is on record as “over 7 days”.

For the compound `COC1C(O)C(n2ccc(=O)[nH]c2=O)OC1C(OC1OC(C(=O)Nc2ccc(F)c(F)c2)=CC(O)C1O)C(N)=O` (stereo not drawn) [SQ 641 (2), 6-{Carbamoyl-[5-(2,4-dioxo-3,4-dihydro-2H-pyrimidin-1-yl)-4-hydroxy-3-methoxy-tetrahydro-furan-2-yl]-methoxy}-4,5-dihydroxy-5,6-dihydro-4H-pyran-2-carboxylic acid (3,4-difluoro-phenyl)-amide], the IC50 at MurX was 98 nM; in data set [2], greater than 400 µg/mL. Besides, in data set [1], the MIC is greater than 100 µg/mL. Moreover, the “MIC (μg/mL) CA and CB (concentration in combination)” value with Mtb (pair SQ 641 0.10 + UT-01320 0.08), with Mtb (pair SQ 641 0.10 + UT-01320 0.16), in the data set with Mtb (pair SQ 641 0.10 + UT-01320 0.32), with Mtb (pair SQ 641 0.10 + UT-01320 0.645) and with Mtb (pair SQ 641 0.10 + UT-01320 1.29) was 0.10 µg/mL throughout.

With `COC1C(C(OC2OC(C(=O)NC3CCCCNC3=O)=CC(O)C2O)C(N)=O)OC(n2ccc(=O)[nH]c2=O)C1OC` (stereo not drawn) [UT-01320 (3), 6-{Carbamoyl-[5-(2,4-dioxo-3,4-dihydro-2H-pyrimidin-1-yl)-3,4-dimethoxy-tetrahydro-furan-2-yl]-methoxy}-4,5-dihydroxy-5,6-dihydro-4H-pyran-2-carboxylic acid (2-oxo-azepan-3-yl)-amide], the IC50 against MurX was greater than 100000 nM; in [2], greater than 400 µg/mL; in the data set “Cytotoxicity assay”, greater than 400 µg/mL; on E. coli RNA polymerase it was 100 to 150 nM; against S. aureus RNA polymerase, 100 to 150 nM; in [3], 100 to 150 nM. In data set [4], the IC50 fell in the range of 100 to 150 nM. Besides, the “MurX enzyme inhibitory activity” value on MurX is “did not interfere with MurX”; at MurX (listed as 3), “did not exhibit MurX enzyme inhibitory activity even at high concentrations”. The MIC in the data set on M. tuberculosis H37Rv was 1.5 µg/mL (≈ 2.57 µM); in data set [1], 2.58 µg/mL (≈ 4.42 µM); with M. smegmatis ATCC607, greater than 200 µg/mL; against E. faecium ATCC 349 it was greater than 200 µg/mL; against E. coli ATCC 25019 it was greater than 200 µg/mL; against P. aeruginosa ATCC 27853, greater than 200 µg/mL. Moreover, in the data set with M. tuberculosis, the “time to kill Mtb completely (100%)” value was no more than 5 days. For the same compound, in the data set on M. tuberculosis, the “time to kill 50% of Mtb” value is given as no more than 3 days. Besides, in the data set with M. tuberculosis (4× MIC: UT-01320 6.0 μg/mL), the “time to kill 100% of Mtb” value is recorded as no more than 3 days. For the same compound, the “inhibition of electron transport systems” value in data set [5] was “did not inhibit”. Further, in the data set on menaquinone biosynthesis, the “inhibition of menaquinone biosynthesis” value is on record as “did not inhibit”. For the same compound, the “inhibition of Mtb serine/threonine kinase PKnA” value in [6] is listed as “did not inhibit”. Also, the “inhibition of Mtb serine/threonine kinase PknB” value in [7] was “did not inhibit”. At DNA gyrase, the “inhibition of DNA gyrase” value is “did not inhibit”.

Take `CC[C@@H](CO)NCCN[C@@H](CC)CO` [Ethambutol (EMB), Ethambutol]: the MIC is 0.78 µg/mL (≈ 3.82 µM) in the data set on M. tuberculosis H37Rv (read-out: MIC μg/mL (MABA)) and greater than 100 µg/mL in data set [1]. Moreover, the IC50 in data set [2] was greater than 400 µg/mL.

Consider `COC1C(O)C(n2ccc(=O)[nH]c2=O)OC1C(OC1OC(C(=O)NC2CCCCNC2=O)=CC(O)C1O)C(N)=O` (stereo not drawn) [Capuramycin (1), 6-{Carbamoyl-[5-(2,4-dioxo-3,4-dihydro-2H-pyrimidin-1-yl)-4-hydroxy-3-methoxy-tetrahydro-furan-2-yl]-methoxy}-4,5-dihydroxy-5,6-dihydro-4H-pyran-2-carboxylic acid (2-oxo-azepan-3-yl)-amide], for which the IC50 at MurX is 127 nM; in data set [2], greater than 400 µg/mL. Also, in [1], the MIC is greater than 100 µg/mL. Also, in the data set with M. tuberculosis, the “time to kill Mtb completely (100%)” value was 2 days. For the same compound, the “log10 CFU/mL reduction” value with M. tuberculosis (in 1 day, 24.0 μg/mL (2× MIC)) is recorded as no less than 3.0 log10 CFU/mL.
